Laboratory results: ChEMBL document CHEMBL1154599 (J Med Chem, 2009)

Legend:
[1] = molecular target: T1, Amine oxidase [flavin-containing] A (Rattus norvegicus, UniProt P21396); experiment: Inhibition of MAO-A from Wistar rat brain by radioenzymatic assay
T1 sequence (P21396 whole entry): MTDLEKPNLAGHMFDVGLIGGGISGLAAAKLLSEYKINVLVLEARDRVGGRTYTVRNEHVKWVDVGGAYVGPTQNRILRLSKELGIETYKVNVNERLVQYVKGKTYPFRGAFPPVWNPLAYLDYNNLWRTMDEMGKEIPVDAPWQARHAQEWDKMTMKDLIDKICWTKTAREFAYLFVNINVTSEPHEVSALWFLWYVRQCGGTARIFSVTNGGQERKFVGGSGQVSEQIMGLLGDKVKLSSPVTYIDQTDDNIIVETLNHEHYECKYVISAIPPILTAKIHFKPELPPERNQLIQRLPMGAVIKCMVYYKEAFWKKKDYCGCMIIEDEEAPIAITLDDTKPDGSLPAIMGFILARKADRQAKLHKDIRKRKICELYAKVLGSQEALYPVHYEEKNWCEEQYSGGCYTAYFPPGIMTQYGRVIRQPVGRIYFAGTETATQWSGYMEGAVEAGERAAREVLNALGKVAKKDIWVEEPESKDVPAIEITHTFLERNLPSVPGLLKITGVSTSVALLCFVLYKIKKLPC
Outline: (§1)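 Crude mitochondrial fraction from male Wistar rat brain (150-175 g), 500 μg protein in 0.1 M phosphate pH 7.40. Preincubated 30 min at 37 °C with compound. Substrate then added: [14C]5-HT 5 μM for 30 min (MAO-A) or [14C]PEA 0.5 μM for 10 min (MAO-B), 37 °C. Stopped with acid, deaminated metabolites extracted into ether or toluene, counted by scintillation.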

[2] = molecular target: T2, Amine oxidase [flavin-containing] B (Rattus norvegicus, UniProt P19643); experiment: Inhibition of MAO-B from Wistar rat brain by radioenzymatic assay; outline: as §1
T2 sequence (P19643 whole entry): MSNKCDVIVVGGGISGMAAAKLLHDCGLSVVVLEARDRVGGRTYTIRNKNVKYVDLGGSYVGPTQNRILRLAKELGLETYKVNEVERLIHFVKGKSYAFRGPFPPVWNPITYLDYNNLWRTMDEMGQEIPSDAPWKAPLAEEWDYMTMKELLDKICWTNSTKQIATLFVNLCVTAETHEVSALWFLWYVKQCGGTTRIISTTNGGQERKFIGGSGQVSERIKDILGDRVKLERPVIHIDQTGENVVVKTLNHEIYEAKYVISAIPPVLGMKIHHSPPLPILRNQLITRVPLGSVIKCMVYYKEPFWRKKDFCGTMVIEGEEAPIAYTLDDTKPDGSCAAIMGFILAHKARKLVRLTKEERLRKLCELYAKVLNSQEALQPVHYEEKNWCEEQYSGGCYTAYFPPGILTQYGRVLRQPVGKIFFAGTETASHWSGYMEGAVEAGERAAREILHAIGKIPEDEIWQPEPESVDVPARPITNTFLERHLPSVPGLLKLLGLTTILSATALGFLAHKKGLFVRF

Rattus norvegicus = organism: Rattus norvegicus; experiment: Selectivity index, ratio of IC50 for rat MAO-A to IC50 for rat MAO-B
Outline: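 Ratio of IC50 values from rat brain mitochondrial radioenzymatic assays: MAO-A with [14C]5-HT 5 μM, 30 min, and MAO-B with [14C]PEA 0.5 μM, 10 min. Both after 30 min preincubation with compound at 37 °C.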

[3] = Octanol-water partition coefficient, log P calculated with Bioloom (BioByte)
[4] = Permeability across PAMPA membrane assessed as retention at 617 uM by HDM-PAMPA assay; assay type: ADME
Outline: (§2)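 HDM-PAMPA on polycarbonate filters coated with hexadecane (applied in hexane, which was evaporated). Donor at 617 μM in 0.1 M phosphate pH 6.8 with 5% DMSO, same pH in donor and acceptor. Incubated 5 h at room temperature with shaking at 75 rpm. Compartments quantified by HPLC. Pe, retention R and CA(t)/CD(0) calculated by equations 1-2. Quadruplicate.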

[5] = Permeability across PAMPA membrane assessed as amount of drug reaching acceptor compartment at 617 uM by HDM-PAMPA assay; assay type: ADME; outline: as §2
[6] = Permeability across PAMPA membrane assessed as permeability coefficient at 617 uM by HDM-PAMPA assay; assay type: ADME; outline: as §2
[7] = molecular target: T1, Amine oxidase [flavin-containing] A; experiment: Inhibition of MAO-A from Wistar rat brain at 10 uM by radioenzymatic assay

| IC50 [1] [µM] | IC50 [2] [µM] | Ratio IC50 (Rattus norvegicus) | SMILES | also measured |
| --- | --- | --- | --- | --- |
| 2.8 | 0.015 | 187 | CNC(=O)Cc1cc(=O)oc2cc(OCc3ccccc3)ccc12 |  |
| 8 | 0.2 | 40 | NC(=O)Cc1cc(=O)oc2cc(OCc3ccccc3)ccc12 |  |
| 22.7 | 1.8 | 13 | C[C@H](NCc1cc(=O)oc2cc(OCc3ccccc3)ccc12)C(N)=O |  |
| 26 | 0.03 | 867 | NC(=O)Cc1cc(=O)oc2cc(OCc3cccc(Cl)c3)ccc12 |  |
| 22.6 | 0.1 | 226 | CCNCc1cc(=O)oc2cc(OCc3cccc(F)c3)ccc12 |  |
| 100 | 1.8 | 56 | CN(C)Cc1cc(=O)oc2cc(OCc3ccccc3)ccc12 |  |
|  |  | 247 | CNCCc1cc(=O)oc2cc(OCc3cccc(Cl)c3)ccc12 |  |
|  |  |  | Cc1cc(=O)oc2cc(OCc3cccc(Cl)c3)ccc12 | logP [3]: 4.73; permeability [4]: 72%; permeability [5]: 3.7%; log Pe [6]: -4.13 cm/s |
| > 100 | > 10 |  | CCCCNC(=O)Cc1cc(=O)oc2cc(OCc3cccc(Cl)c3)ccc12 |  |
|  |  | 1400 | NC(=O)Cc1cc(=O)oc2cc(OCc3cccc(F)c3)ccc12 |  |
| > 100 | 5 | > 20 | O=C(Cc1cc(=O)oc2cc(OCc3cccc(Cl)c3)ccc12)NCc1ccccc1 |  |
| 91 | 3.8 | 24 | CC(C)NCc1cc(=O)oc2cc(OCc3cccc(F)c3)ccc12 |  |
| 5.4 | 0.02 | 270 | CNCc1cc(=O)oc2cc(OCc3ccc4c(c3)OCO4)ccc12 |  |
| > 100 | 3.6 | > 28 | O=c1cc(CNCc2ccccc2)c2ccc(OCc3cccc(Cl)c3)cc2o1 |  |
| 50.8 | 1.12 | 45 | CN(C)Cc1cc(=O)oc2cc(OCc3cccc(Cl)c3)ccc12 |  |
| 23.1 | 0.4 | 58 | CN(C)C(=O)Cc1cc(=O)oc2cc(OCc3ccccc3)ccc12 |  |
| 4.27 | 1 | 4 | NC(=O)Cc1cc(=O)oc2cc(OCc3cccc(O)c3)ccc12 |  |
| 35 | 0.38 | 92 | NC(=O)[C@@H]1CCCN1Cc1cc(=O)oc2cc(OCc3ccccc3)ccc12 |  |
| 1.44 |  | 36 | NNC(=O)Cc1cc(=O)oc2cc(OCc3ccccc3)ccc12 |  |
|  |  | 127 | NCCc1cc(=O)oc2cc(OCc3cccc(Cl)c3)ccc12 |  |
| 2 | 0.015 | 133 | NCc1cc(=O)oc2cc(OCc3cccc(Cl)c3)ccc12 |  |
| > 100 | 0.85 | > 117 | NC(=O)[C@@H]1CCCN1Cc1cc(=O)oc2cc(OCc3cccc(F)c3)ccc12 |  |

| IC50 [1] [µM] | IC50 [2] [µM] | Ratio IC50 (Rattus norvegicus) | SMILES | also measured |
| --- | --- | --- | --- | --- |
|  | 0.21 |  | C[C@H](Nc1cc(=O)oc2cc(OCc3cccc(Cl)c3)ccc12)C(N)=O | inhibition at 10 µM [7]: 35% |
|  | 0.018 |  | CNCc1cc(=O)oc2cc(OCc3cccc(F)c3)ccc12 |  |
| 99.8 | 16.1 | 6 | NC(=O)[C@@H]1CCCN1c1cc(=O)oc2cc(OCc3ccccc3)ccc12 |  |
| 6.26 | 0.1 | 63 | CC(C(N)=O)c1cc(=O)oc2cc(OCc3ccccc3)ccc12 (racemic) |  |
| 0.5 | 0.024 | 21 | CNC(=O)Cc1cc(=O)oc2cc(OCc3cccc(Cl)c3)ccc12 |  |
| > 100 | 0.51 | > 196 | CN(C)Cc1cc(=O)oc2cc(OCc3cccc(F)c3)ccc12 |  |
| 2.5 | 0.09 | 28 | NNC(=O)Cc1cc(=O)oc2cc(OCc3cccc(Cl)c3)ccc12 |  |
| > 100 | 8 | > 13 | CN(Cc1ccccc1)Cc1cc(=O)oc2cc(OCc3cccc(Cl)c3)ccc12 |  |
| 100 | 0.68 | 147 | C[C@H](Nc1cc(=O)oc2cc(OCc3ccccc3)ccc12)C(N)=O |  |
| 0.47 | 0.016 | 29 | N#CCc1cc(=O)oc2cc(OCc3cccc(Cl)c3)ccc12 |  |
| 0.2 | 0.23 | 0.9 | N#CCc1cc(=O)oc2cc(OCc3ccccc3)ccc12 |  |
|  | 9.6 |  | NC(=O)[C@@H]1CCCN1c1cc(=O)oc2cc(OCc3cccc(Cl)c3)ccc12 | inhibition at 10 µM [7]: 5% |
| 21 | 1.3 | 16 | NC(=O)Cc1cc(=O)oc2cc(OCc3cccnc3)ccc12 |  |
| 25.9 | 0.46 | 56 | CN(C)CCc1cc(=O)oc2cc(OCc3ccccc3)ccc12 |  |
| 26.5 | 2 | 13 | NC(=O)Cc1cc(=O)oc2cc(OCc3ccncc3)ccc12 |  |
| 2 | 0.1 | 20 | CC(C(N)=O)c1cc(=O)oc2cc(OCc3cccc(F)c3)ccc12 (racemic) |  |
| > 100 | > 10 |  | CCCCN(C)C(=O)Cc1cc(=O)oc2cc(OCc3cccc(Cl)c3)ccc12 |  |
| > 100 | > 10 |  | NCCNC(=O)Cc1cc(=O)oc2cc(OCc3cccc(Cl)c3)ccc12 |  |
| 4.4 | 0.021 | 210 | NCc1cc(=O)oc2cc(OCc3ccccc3)ccc12 |  |
| 15.4 | 0.028 | 550 | CNCc1cc(=O)oc2cc(OCc3ccccc3)ccc12 |  |
| > 100 | 2.4 | > 42 | NC(=O)[C@H](CO)Nc1cc(=O)oc2cc(OCc3cccc(Cl)c3)ccc12 |  |
|  |  | > 2400 | CN(C)C(=O)Cc1cc(=O)oc2cc(OCc3cccc(Cl)c3)ccc12 |  |
